Measured values from different studies.
Each line is one published result; the experiments were not run side by side.
Route: oral

CS(=O)(=O)CCC#N
Tmax (human; plasma; 300 mg; single dose, fasted): 1.5 h

C[C@@]1(c2cc(NC(=O)c3ccc(C#N)cn3)ccc2F)C=CSC(N)=N1
Tmax (human; plasma; 10 mg; single dose): 0.88 h

CC(C)[C@](O)(c1ccc2cc(OC(F)F)c(OC(F)F)cc2c1)c1c[nH]nn1
Tmax (female human; plasma; 600 mg; single dose): 2.5 h

Cc1nc(NC(=O)N2CCC[C@H]2C(N)=O)sc1-c1ccnc(C(C)(C)C(F)(F)F)c1
Tmax (human; plasma; 90 mg; patients): 2 h

CCc1nc2c(C)cc(N3CCN(CC(=O)N4CC(O)C4)CC3)cn2c1N(C)c1nc(-c2ccc(F)cc2)c(C#N)s1
Tmax (human; plasma; 600 mg; single dose, fed, healthy volunteers): 3.5 h

CC(C)(O)c1ccccc1-c1ccc2[nH]c(/C=C/c3ccc(C(F)(F)F)cc3)nc2c1
Tmax (male human; plasma; 50 mg; single dose, fasted): 2.9 h

Cn1cc(-c2ccc(S(=O)(=O)[C@@H]3C[C@@H](C(=O)NC4(C#N)CC4)N(C(=O)C4(C(F)(F)F)CC4)C3)c(C(F)(F)F)c2)cn1
Tmax (human; plasma; 100 mg; single dose, fed): 5 h

CC(C)n1cc(C#N)c2cc(-n3cc(C(=O)O)cn3)ccc21
Tmax (human; plasma; 100 mg; single dose, fasted, healthy volunteers): 3.5 h

COc1ccc([C@@H]2CN(C(=O)[C@@H](O)CO)C[C@@]2(C)[C@@H](C)O)cc1OC1CN(c2ccc(C)cn2)C1
Tmax (human; plasma; 0.1 mg; single dose, healthy volunteers): 1 h

c1cnc2ccc(Nc3nc(NC4CC4)c4nc[nH]c4n3)cc2c1
Tmax (human; plasma; 100 mg/m²; patients): 5.7 h

Oc1cc(O)c2c(c1)O[C@@H](c1ccc(O)c(O)c1)[C@@H](O)C2
Tmax (human; plasma; 30 mg; single dose): 1 h

C=CC(=O)N1CCC(Oc2cc3c(Nc4ccc(Cl)c(Cl)c4F)ncnc3cc2OC)CC1
Tmax (human; plasma; 16 mg; single dose, fed): 3.01 h

CC(C)(C)N/[N+]([O-])=N/OC1CCN(c2ccc(C#N)cn2)CC1
Tmax (male human; plasma; single dose, healthy volunteers): 1 to 2 h

C=CC(=O)N(C)CCOc1c(N)ncnc1-c1cc(F)cc(NC(=O)c2ccc(C3CC3)cc2F)c1C
Tmax (human; blood; 60 mg; single dose, healthy volunteers): 1.01 h

CCc1nc(C(N)=O)c(Nc2ccc(N3CCC(N4CCN(C)CC4)CC3)c(OC)c2)nc1NC1CCOCC1
Tmax (human; plasma; 300 mg; multiple doses, patients): 6.93 h

COc1cc(N2CCC(N3CCN(C)CC3)CC2)ccc1Nc1ncnc(Nc2ccccc2S(=O)(=O)C(C)C)n1
Tmax (human; plasma; 200 mg; multiple doses, patients): 2.96 h

NS(=O)(=O)NCCNc1nonc1C(=NO)Nc1ccc(F)c(Br)c1
Tmax (human; plasma; 50 mg; multiple doses, once daily, steady state, patients): 2 h

CC(C)(Sc1ccncc1-c1ccc(C#N)c2ccccc12)C(=O)O
Tmax (male human; plasma; 20 mg; single dose, fed, healthy volunteers): 1.25 h

C[C@@H](Nc1cc(F)cc(F)c1)c1cc(C(=O)N(C)C)cc2c(=O)cc(N3CCOCC3)oc12
Tmax (human; plasma; 60 mg; single dose, patients): 1.27 h

CCOc1ccc(Cc2cc([C@@H]3O[C@H](CO)[C@@H](O)[C@H](O)[C@H]3O)ccc2Cl)cc1
Tmax (human; plasma; 10 mg; multiple doses, steady state): 0.77 h
